# OX1R antag-1 – blocks the human orexin 1 receptor | O43613 | CHO/OX1R cells, Fluo-8 calcium fluorescence, orexin A | inhibition, % at 5 µM | 330,000 compounds, 0.43% hits;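 active means inhibition above its plate's threshold, mean inhibition of all tested compounds on the plate plus 3 SD, cut at about 37% in these data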;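 further: 0% = orexin A challenge wells and 100% = SB-334867-A antagonist wells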
# TAAR1 antagonist – human TAAR1 antagonism; AID 624466; inhibition, % at 3 µM; Q96RJ0; CHO RD-HGA16 TAAR1, Fluo-8 calcium fluorescence, antagonist; 360,000 compounds, 1.5% hits;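 active means inhibition above a per-plate cutoff, the mean inhibition of test compounds on that plate plus 3 SD, cut at about 49% in these data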;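 further: 0% = DMSO plus EC80 beta-PEA response and 100% = DMSO alone without agonist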
#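 Material: RD-HGA16 CHO cells with stable hTAAR1 and Gα16; Dosing: single nominal final test compound concentration of 3 µM; Schedule: seeding 17-24 h prior, 75-min 37 °C, 30-min RT dye loading; Detection: kinetic Fluo-8 calcium fluorescence measurement; Measure: % inhibition from peak post-agonist over basal fluorescence ratio; Benchmarks: vehicle and agonist controls.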
# OX1R antag-2 – blocks the human orexin 1 receptor; OX1R-expressing cells, FRET antagonist read-out; O43613; 330,000 compounds, 1.8% hits; AID 485270; inhibition, % at 6.6 µM; in the data active means inhibition mostly above about 38%, no sharp cut-off; inactive means mostly below about 40%;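 further: 0% = agonist challenge alone and 100% = reference antagonist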
# TAAR1 agonist – agonists of human TAAR1; Q96RJ0; CHO RD-HGA16 TAAR1, Fluo-8 calcium fluorescence; vehicle wells 0%, saturating PEA agonist 100%; activation, % at 3 µM; 360,000 compounds, 0.99% hits; AID 624467;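 active means activation above the mean activation of all test compounds in the run plus 3 SD, cut at about 38% in these data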
#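 Test system: RD-HGA16 (CHO) cells co-expressing Gα16 and hTAAR1 | Doses: Single dose, 3 µM | Schedule: 17-24 h seeding, 75 min 37 °C dye, 30 min RT | Evaluation: % activation from peak over basal fluorescence ratio, DMSO-to-PEA scaled | Technique: Kinetic Fluo-8 calcium fluorescence | Benchmarks: Low control DMSO, high control PEA (EC100)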
# GPR7 antagonist – blocks human GPR7 receptor signaling; inhibition, % at 4.4 µM; 290,000 compounds, 1.1% hits; GPR7-expressing cells, fluorescence antagonist assay; AID 1861; in the data active means inhibition above about 16%, passing the limit was not always enough;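 further: cells stimulated with the agonist NPW; 0% = agonist with vehicle and 100% = vehicle without agonist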
# Target sequence (P48145 whole entry, looked up): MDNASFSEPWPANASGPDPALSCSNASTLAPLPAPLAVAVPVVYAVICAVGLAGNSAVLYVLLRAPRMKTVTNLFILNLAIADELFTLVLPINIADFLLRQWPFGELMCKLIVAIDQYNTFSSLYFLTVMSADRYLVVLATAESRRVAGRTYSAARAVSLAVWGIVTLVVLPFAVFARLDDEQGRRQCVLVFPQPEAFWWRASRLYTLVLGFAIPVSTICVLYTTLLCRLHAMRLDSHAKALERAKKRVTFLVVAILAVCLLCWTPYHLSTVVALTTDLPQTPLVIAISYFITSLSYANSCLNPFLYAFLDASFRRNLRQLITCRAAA
# CHO parental Ca – counter-screen for OX1R antagonists: effect in parental CHO cells; parental CHO-K1, ATP-induced calcium, Fluo-8 fluorescence; 330,000 compounds, 0.63% hits; inhibition, % at 5.6 µM;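 active means inhibition above that plate's mean sample inhibition plus 3 SD, cut at about 26% in these data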;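 further: 0% = ATP-challenged DMSO wells and 100% = DMSO wells without ATP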
#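 test system = CHO parental line | reagent = ATP stimulus | measured by = intracellular calcium via Fluo-8 no-wash fluorescent dye | control set = ATP and no-ATP DMSO wells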
# TAAR1 ag confirm – human TAAR1 agonism, confirmed; activation, % at 3 µM; 2,400 compounds, 82% hits; shares compounds with TAAR1 agonist; CHO RD-HGA16 TAAR1, Fluo-8 calcium fluorescence; scaled: DMSO 0%, maximal phenethylamine 100%;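 active means activation above a cutoff set at the run's mean compound activation plus 3 SD, cut at about 39% in these data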
# Ga16 ag counter – nonselective agonist in parental cells, TAAR1 agonist counter-screen. shares compounds with TAAR1 agonist. CHO-Ga16 parental, Fluo-8 calcium fluorescence; normalized to maximal ATP response, DMSO zero. activation, % at 3 µM. 2,400 compounds, 50% hits;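 active means activation above the run cutoff, the mean activation over all tested wells plus 3 SD, cut at about 12% in these data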;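 further: 0% = DMSO wells and 100% = maximal ATP response on the peak over basal ratio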
# TAAR1 desens – counter-screen for human TAAR1 agonists: agonists that desensitize TAAR1; shares compounds with TAAR1 agonist; CHO RD-HGA16 hTAAR1, Fluo-8 calcium, beta-PEA response inhibition; inhibition, % at 3 µM; 2,400 compounds, 46% hits;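 active means inhibition above the run cutoff, the mean inhibition of all test compounds plus 3 SD, cut at about 49% in these data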;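 further: beta-PEA stimulus applied at its EC80; loss of beta-PEA calcium signal after compound pretreatment read as receptor desensitization; 0% = DMSO with beta-PEA at EC80 and 100% = DMSO alone without agonist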
# Ga16 nonsel ant – counter-screen for TAAR1 agonists: nonselective Ga16 antagonists; inhibition, % at 3 µM; 2,400 compounds, 39% hits; shares compounds with TAAR1 agonist; CHO-Ga16 ATP-induced calcium, Fluo-8 fluorescence; AID 651952;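 active means inhibition above the plate's mean compound inhibition plus 3 SD, computed per plate, cut at about 22% in these data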;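 further: 0% = EC80 ATP with DMSO and 100% = DMSO wells without ATP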
# * marks the source's active call; other numbers are inactive results; x = no result shown. Compounds with a hit are over-represented: about 4.5% of the library has one in this group of screens.
SMILES,OX1R antag-1,TAAR1 antagonist,OX1R antag-2,TAAR1 agonist,GPR7 antagonist,CHO parental Ca,TAAR1 ag confirm,Ga16 ag counter,TAAR1 desens,Ga16 nonsel ant
Cc1ccc(OCC(=O)Nc2ccc3oc(=O)ccc3c2)cc1,-9,1,7,-2,7,2,x,x,x,x
Cc1ccc(NC(=O)CNC2CCCCC2)cc1Cl,-13,-12,34,3,8,8,x,x,x,x
Cc1c(C(=O)NCCc2ccccc2)oc2ccc(S(=O)(=O)N3CCC4(CC3)OCCO4)cc12,27,77*,53,93*,15,-5,92*,12*,89*,36*
COc1ccc(NC(=O)Nc2ccc(Br)cn2)cc1,-9,-14,21,8,-13,-14,x,x,x,x
O=C(O)CSc1nc2ccc(Br)cc2[nH]1,x,-11,x,1,x,x,x,x,x,x
Cc1ccc(CNC(=O)c2cccnc2Sc2cccc(Cl)c2)cc1,-3,30,5,73*,0,-11,82*,40*,47,35*
COc1ccc(N2CCN(C(=S)Nc3ccccc3)CC2)cc1,-11,-1,7,1,-11,-5,x,x,x,x
O=C(NCCc1ccccc1)c1[nH]c(C(F)(F)F)nc1-c1ccccc1,x,47,x,69*,x,x,80*,10,58*,11
Cc1ccc(Cn2c(CN(C)Cc3ccccc3)nc3c2c(=O)n(C)c(=O)n3C)cc1,-12,0,-2,70*,22,-17,40*,26*,19,20
NC(=NCCc1ccccc1)NC(=O)c1cc(Cl)ccc1O,7,77*,17,90*,x,-9,91*,4,94*,23*
c1ccc(CN(CC2=NCCN2)c2ccccc2)cc1,-10,-3,17,66*,-6,-2,92*,3,67*,12
COc1ccc(-c2noc(-c3csc([C@@H]4O[C@H](CO)[C@H](O)[C@H](O)[C@H]4O)n3)n2)cc1OC,x,0,x,0,x,x,x,x,x,x
Cc1cccc(C(=O)NC(=S)NNC(=O)COc2c(C)cccc2C)c1,-15,90*,9,126*,4,1,143*,119*,96*,63*
CCC(=NOCc1ccccc1)C(=O)NNS(=O)(=O)c1ccc(C)cc1,x,2,x,3,x,x,x,x,x,x
O=C(NC(=S)NCCc1ccccc1)c1cccc(Cl)c1,-27,1,20,2,-10,-23,x,x,x,x
Cc1cccc(OCC(=O)NNC(=O)c2cc3ccccc3oc2=O)c1,-26,10,73*,64*,-7,-19,84*,18*,36,2
Cc1ccc(CNC(=O)COC(=O)c2cnc(C)cn2)cc1,1,-1,9,6,-5,-12,x,x,x,x
COc1ccccc1OC(=O)CCN1c2ccccc2Sc2ccccc21,-32,-10,24,-2,-14,-31,x,x,x,x
CN(CC(=O)Nc1ccccc1C(F)(F)F)C(=O)CCc1nc2sc3c(c2c(=O)[nH]1)CCCC3,-19,-1,16,0,-16,-15,x,x,x,x
O=C(Nc1ccccc1)c1ccccc1OS(=O)(=O)c1ccccc1,-18,-1,19,-1,-8,-4,x,x,x,x
C[C@@H]1C=CCCO[C@]12C(=O)N(Cc1ccc(Br)cc1)c1cccc(Br)c12,x,34,x,-1,x,x,x,x,x,x
CCCC1SCC(C)(C)NC1=O (stereo not drawn),x,-9,x,0,x,x,x,x,x,x
CCCC[C@H](CN(N=O)[C@@H](Cc1ccccc1)CN(C)N=O)N(CCc1ccccc1)N=O,-33,24,16,57*,11,-17,64*,0,23,14
Cc1cc(Cl)c(OCCCNC2CCCC2)c(Br)c1,-29,-3,2,58*,1,2,28,11,5,13

# Screening data from PubChem BioAssay.
